APJ antag – antagonists of human apelin receptor APJ, primary screen, CHO-K1 cells, beta-arrestin complementation, luminescence; actives 0.32% (n = 330,000); inhibition, % at 20 µM;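 active = inhibition above about 40% at 20 µM, limit read from the data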;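 also: cells challenged with 10 nM apelin-13 agonist together with compound; plate controls were apelin-13 plus DMSO wells for no effect and DMSO wells lacking apelin-13 for full effect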
EBI2 block – EBI2 receptor antagonists, beta-arrestin recruitment, primary screen, cell-based, luminescence, 7a,25-OHC stimulation, uHTS. actives 0.81% (n = 360,000). G-protein coupled receptor 183 (Homo sapiens), P32249. inhibition, % at 5 µM. 7a,25-OHC stimulated. AID 651636, 2012; in the data active = inhibition above about 38%;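 also: enzyme fragment complementation signal reports receptor beta-arrestin coupling in cells; 0% = agonist plus DMSO wells and 100% = wells without agonist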
Target sequence (P32249 whole entry, looked up, the tested form may be a part): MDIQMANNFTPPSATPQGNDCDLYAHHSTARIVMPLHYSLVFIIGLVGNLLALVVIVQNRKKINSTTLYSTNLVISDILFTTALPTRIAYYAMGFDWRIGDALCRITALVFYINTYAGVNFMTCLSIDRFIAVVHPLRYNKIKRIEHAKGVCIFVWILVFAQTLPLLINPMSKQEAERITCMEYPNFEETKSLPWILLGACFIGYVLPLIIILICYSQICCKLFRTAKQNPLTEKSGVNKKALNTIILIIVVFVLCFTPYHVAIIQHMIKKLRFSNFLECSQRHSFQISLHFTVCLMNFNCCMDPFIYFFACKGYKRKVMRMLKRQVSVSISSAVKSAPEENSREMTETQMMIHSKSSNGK
CCR6 antagonist – CCR6 receptor antagonists, primary screen, cell-based, CHO-K1, luminescence, beta-arrestin, uHTS | C-C chemokine receptor type 6 (Homo sapiens), P51684 | actives 0.49% (n = 340,000) | AID 493098, 2011 | CHO-K1 CCR6 PathHunter beta-arrestin, CCL20-stimulated | inhibition, % at 20 µM;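 active = compounds whose inhibition of the agonist-driven luminescence signal at 20 µM reaches about 50%, limit read from the data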;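 also: cells stimulated with CCL20 at 14 nM final; plate controls were DMSO with CCL20 for no effect and DMSO without agonist for full effect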
hiPSC survival – enhancers of single-cell hiPSC survival, primary screen, ATPlite luminescence; 100% = ROCK inhibitor wells, 0% = DMSO; survival enhancement, % at 20 µM; actives 0.044% (n = 360,000); in the data active = survival enhancement above about 18%;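 also: cells exposed to compounds for 16 hours before the ATP read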
APJ ag – agonists of human apelin receptor APJ, primary screen, CHO-K1 cells, PathHunter beta-arrestin, luminescence; P35414; 0% DMSO wells, 100% apelin; activation, % at 20 µM; actives 0.11% (n = 330,000); AID 2520, 2010;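 active = activation more than six SD over the plate average, tested at 20 µM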;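 also: 0% = DMSO alone and 100% = apelin-13 at 10 nM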
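Incubation: overnight seeding, 90 min compound at 25 °C, 1 h detection; test system: PathHunter CHO-K1 APJ (AGTRL-1) beta-arrestin reporter cells; amount: 1000 cells/well; doses: one dose, 20 µM compound, 1% DMSO; measured by: beta-gal luminescence; measure: agonist-driven arrestin binding to APJ; benchmarks: negative DMSO alone, positive Apelin-13 at 10 nM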
CXCR6 inh – CXCR6 receptor inhibitors, primary screen, cell-based, beta-arrestin, luminescence, CHO-K1 PathHunter, 1536-well. C-X-C chemokine receptor type 6 (Homo sapiens), O00574. actives 0.36% (n = 360,000). inhibition, % at 20 µM; in the data active = inhibition above about 34%, passing the limit was not always enough;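 also: antagonist mode with CXCL16 agonist at 10 nM final; 0% = 10 nM CXCL16 with DMSO and 100% = unstimulated wells without agonist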
The depositor's hits bear a star; nt = no result given; ! = a repeat was not active. Compounds with a hit are over-represented: about 1.5% of the library has one in this group of screens.

SMILES	APJ antag	EBI2 block	CCR6 antagonist	hiPSC survival	APJ ag	CXCR6 inh
C=C1C(C)C2C(Cc3ccccc3)NC(=O)C23OC(=O)/C=C/C(O)CCCC(C)C/C=C/C3C1O (stereo not drawn)	nt	-29	7	30*	nt	-7
Cc1ccc(/C=C2\C(=O)NC(=S)N(c3ccc(F)cc3)C2=O)s1	2	3	38	0	1	20
O=C(c1cc(C(=O)NCc2ccccc2)c(=O)n(Cc2ccccc2)c1)c1cc(Br)ccc1O	4	21	27	-1	1	-8
COC(=O)C1=C(c2cccc(C#N)c2)C[C@@H]2CC[C@H]1N2C(=O)NCc1ccco1	3	-6	0	-3	-2	7
Cc1ncc(C(=O)O)n1C(C)c1ccccc1 (stereo not drawn)	nt	-2	nt	3	nt	3
COc1ccc(N2C(=O)/C(=C/C=C/c3ccccc3[N+](=O)[O-])C(=O)NC2=S)cc1	-1	nt	59*	nt	2	nt
CCn1nc(-c2cccs2)nc2c(=O)n(C)c(=O)nc1-2	nt	26	100*	-4	nt	13
O=C1NCN(c2ccccc2)C12CCN(C(c1cccs1)c1nnnn1Cc1ccccc1)CC2 (stereo not drawn)	nt	0	nt	1	nt	3
Nc1cccc(SC2CC(=O)N(c3ccc(Cl)cc3C(=O)c3ccccc3)C2=O)c1 (stereo not drawn)	nt	7	nt	-1	nt	-4
NC(N)=N/N=C/c1cn(-c2ccccc2)nc1-c1cccs1	-40	-16	3	-1	11*	-18
CC(=O)Nc1ccc(OC(=O)N(C)c2ccc(C)cc2)cc1	5	-10	3	0	-3	-9
CCOC(=O)[C@]12Cc3c(cc(OC)c(OC)c3OC)[C@H]1N(C(C)C)C(=O)c1ccccc12	nt	-10	nt	-1	nt	-5
COc1cc(/C=C(/C)[N+](=O)[O-])ccc1OCc1ccccc1Cl	28	72*	61*	-3	5	50*
ON1C2CCCCC2N(O)C1c1ccccc1 (stereo not drawn)	33	-1	67*	-1	-15	34
CCOC(=O)[C@]12Cc3cc(C)ccc3[C@H]1N(C1CCCCC1)C(=O)c1cc(OC)ccc12	nt	76*	nt	-2	nt	26
CC1=CC2/C=C(\C)CCC(O)C(O)/C=C/C(=O)C23C(=O)NC(CC(C)C)C3C1C (stereo not drawn)	19	47*	33	-6	-1	29
CC(C)n1c(O)c(C2c3cc(Cl)ccc3Oc3[nH]c(=O)n(C(C)C)c(=O)c32)c(=O)[nH]c1=O (stereo not drawn)	nt	4	47	26*	nt	20
O=[N+]([O-])c1c(Cl)c(Cl)c(Cl)c(Cl)c1Cl	nt	-19	-11	0	nt	-17
CCN(CC)c1ccccc1	2	1	2	-1	-2	3
CCN(CC)c1ccc(/C=C/[N+](=O)[O-])cc1	35	0	44	0	2	40*
Cc1ccc(/C=C2\C(=O)NC(=S)N(c3ccccc3F)C2=O)s1	nt	11	96*	-1	nt	40*
COC(=O)C1=C(c2ccccc2OCc2ccccc2)C[C@@H]2CC[C@H]1N2C(=O)NCc1ccc(N(C)C)cc1	5	5	17	0	-2	10
O=[N+]([O-])/C=C/c1c(Cl)cccc1Cl	nt	-24	105*	-1	nt	100*
CN(C)c1ccc(/C=C/C=C/c2sc3ccccc3[n+]2C)cc1	2	0	32	-1	-3	20
CC[n+]1c(/C=C/C=C/c2ccc(N(C)C)cc2)sc2ccccc21	35	13	70*	0	-4	53*
SMILES	APJ antag	EBI2 block	CCR6 antagonist	hiPSC survival	APJ ag	CXCR6 inh
COc1ccc(OC)c(C(O)C2CCCCN2)c1 (stereo not drawn)	9	-5	12	0	-2	0
C[C@@H]1CN([C@@H](C)CO)C(=O)CCCn2nncc2CO[C@@H]1CN(C)C(=O)Oc1cccc2ccccc12	nt	-1	nt	-2	nt	-2
CC(=O)c1ccc(OCC(=O)N2CCCC(N(C)Cc3ccccc3)C2)cc1 (stereo not drawn)	3	-20	8	0	0	-2
O=C(CCNC(=O)N1C[C@H]2C[C@@H](C1)c1cccc(=O)n1C2)Nc1cccc(Cl)c1	-10	-4	-5	0	-5	-1
COc1ccc(Cn2c(O)c(C=NCCCn3ccnc3)c(=O)[nH]c2=O)cc1	10	-8	9	18*	-1	-5
COc1cc(/C=C/[N+](=O)[O-])ccc1O	-15	-26	56*	-1	1	28
CN(C)c1ccc(/C=C/c2cc[n+](C)c3ccccc23)cc1	nt	4	54*!	-3	nt	36
COC(=O)C1=C(c2ccccc2OCc2ccccc2)C[C@@H]2CC[C@H]1N2C(=O)NCCOc1ccc(OC)cc1	2	51*	14	-3	-4	15
CCOC(=O)[C@]12Cc3c(cc(OC)c(OC)c3OC)[C@H]1N(C)C(=O)c1cc(OC)ccc12	nt	-8	nt	-1	nt	-15
COc1ccc(-n2c(/C=C/c3ccc(O)c(OC)c3)nc3ccccc3c2=O)cc1	-17	-13	19	-1	-2	10
CCOc1ccc2nc(N=Nc3c(O)[nH]c(=S)[nH]c3=O)sc2c1	56*	11	50*	-1	-6	29
Cc1cccc(CCNCc2cc3ccc(C)cc3[nH]c2=O)c1	-25	7	11	-1	-1	3
C=C(C=O)CC1CC(O)[C@]2(C)OC3CC4OC5C[C@]6(C)O[C@]7(C)CCC8OC9C[C@]%10(C)OC%11C(C)=CC(=O)OC%11CC%10OC9C[C@@H](C)C8OC7CC6O[C@]5(C)CC5OC5C4OC3CC2O1 (stereo partly drawn)	28	32	46	40*	-4	28
C=CCN1C(=O)NC(=O)/C(=C\c2ccc(-c3ccccc3[N+](=O)[O-])o2)C1=O	-1	8	21	-2	-3	15
O=C(c1cc2c(s1)-c1ccccc1OC2)N1CCC2(CC1)OCCO2	-6	88*	8	-1	-5	0
O=C1NC(=O)N(Cc2ccco2)C(=O)/C1=C/c1ccc(-c2cccc([N+](=O)[O-])c2)o1	24	24	65*	-2	-4	35
COC(=O)C1=C(c2ccc(OC(F)(F)F)cc2)C[C@@H]2CC[C@H]1N2C(=O)NCCOc1ccc(OC)cc1	5	33	5	5	-2	-3
